{"source": "ChEMBL document CHEMBL4316593", "about": "(Eur J Med Chem, 2019)", "key": {"U-87 MG [1]": {"test_system": "U-87 MG", "experiment": "Cell cycle arrest in human U87 cells assessed as change in CDK7 gene expression at cytotoxic IC50 measured after 48 hrs […] relative to control", "format": "functional, U-87MG ATCC", "outline": "(§1)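 U87 expression profiling. Cells incubated 48hrs at 37°C, 5% CO₂ with the IC₅₀ concentration, alongside a cisplatin and an untreated control, in triplicate. RNA was isolated by one common protocol and profiled. DEGs were called with DESeq2 (q < 0.05, fold change > 1.5) and expressed as fold change versus untreated.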"}, "U-87 MG [2]": {"test_system": "U-87 MG", "experiment": "Cell cycle arrest in human U87 cells assessed as change in YWHAG gene expression at cytotoxic IC50 measured after 48 hrs […] relative to control", "format": "functional, U-87MG ATCC", "outline": "as §1"}, "U-87 MG [3]": {"test_system": "U-87 MG", "experiment": "Induction of DNA damage in human U87 cells assessed as change in CDK1 gene expression at cytotoxic IC50 measured after 48 hrs […] relative to control", "format": "functional, U-87MG ATCC", "outline": "as §1"}, "U-87 MG [4]": {"test_system": "U-87 MG", "experiment": "Induction of DNA damage in human U87 cells assessed as change in MDM2 gene expression at cytotoxic IC50 measured after 48 hrs […] relative to control", "format": "functional, U-87MG ATCC", "outline": "as §1"}, "LN-229": {"test_system": "LN-229", "experiment": "Induction of apoptosis in human LN229 cells assessed as apoptotic cells at cytotoxic IC50 measured after 48 hrs by Annexin V-FITC/propidium iodide staining based flow cytometry (reference value: 29.3%)", "format": "functional"}, "U-87 MG [5]": {"test_system": "U-87 MG", "experiment": "Induction of apoptosis in human U87 cells assessed as change in FOS gene expression at cytotoxic IC50 measured after 48 hrs […] relative to control", "format": "functional, U-87MG ATCC", "outline": "(§2)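 U87 cells grown in MEM with 10% FBS at 37°C, 5% CO2. Cells exposed to IC50 of test compound for 48 hrs, alongside untreated and cisplatin controls, each condition in triplicate. RNA isolated and profiled; differential expression called with DESeq2 (q-value < 0.05, fold change > 1.5), fold change versus untreated.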"}, "U-87 MG [6]": {"test_system": "U-87 MG", "experiment": "Induction of apoptosis in human U87 cells assessed as change in TNFRSF10C gene expression at cytotoxic IC50 measured after 48 hrs […] relative to control", "format": "functional, U-87MG ATCC", "outline": "as §2"}, "[7]": {"experiment": "Inhibition of RTK/PI3K/AKT/mTOR signaling in human U87 cells assessed as down regulation of NXF1 gene expression at cytotoxic IC50 measured after 48 hrs relative to control", "format": "cell-based", "conditions": "U-87MG ATCC", "outline": "(§3)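 Cells were exposed for 48hrs at 37°C in humidified 5% CO₂ to the compound at its previously determined IC₅₀, with Cisplatin at its IC₅₀ and an untreated negative control alongside. Each condition was run in triplicate. RNA was isolated from all samples by the same protocol. Genes were called differentially expressed by DESeq2 at q-value < 0.05 and fold change > 1.5.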"}, "[8]": {"experiment": "Inhibition of RTK/PI3K/AKT/mTOR signaling in human U87 cells assessed as down regulation of LAMA2 gene expression at cytotoxic IC50 measured after 48 hrs relative to control", "format": "cell-based", "conditions": "U-87MG ATCC", "outline": "as §2"}, "[9]": {"experiment": "Inhibition of RTK/PI3K/AKT/mTOR signaling in human U87 cells assessed as down regulation of RFC4 gene expression at cytotoxic IC50 measured after 48 hrs relative to control", "format": "cell-based", "conditions": "U-87MG ATCC", "outline": "as §3"}, "[10]": {"experiment": "Inhibition of RTK/PI3K/AKT/mTOR signaling in human U87 cells assessed as down regulation of CMTM3 gene expression at cytotoxic IC50 measured after 48 hrs relative to control", "format": "cell-based", "conditions": "U-87MG ATCC", "outline": "as §2"}, "[11]": {"experiment": "Inhibition of RTK/PI3K/AKT/mTOR signaling in human U87 cells assessed as down regulation of FLII gene expression at cytotoxic IC50 measured after 48 hrs relative to control", "format": "cell-based", "conditions": "U-87MG ATCC", "outline": "as §2"}, "[12]": {"experiment": "Inhibition of RTK/PI3K/AKT/mTOR signaling in human U87 cells assessed as down regulation of DHX30 gene expression at cytotoxic IC50 measured after 48 hrs relative to control", "format": "cell-based", "conditions": "U-87MG ATCC", "outline": "as §2"}, "[13]": {"experiment": "Inhibition of RTK/PI3K/AKT/mTOR signaling in human U87 cells assessed as down regulation of XPO6 gene expression at cytotoxic IC50 measured after 48 hrs relative to control", "format": "cell-based", "conditions": "U-87MG ATCC", "outline": "as §3"}, "[14]": {"experiment": "Inhibition of RTK/PI3K/AKT/mTOR signaling in human U87 cells assessed as up regulation of FAM131C gene expression at cytotoxic IC50 measured after 48 hrs relative to control", "format": "cell-based", "conditions": "U-87MG ATCC", "outline": "as §3"}, "[15]": {"experiment": "Inhibition of RTK/PI3K/AKT/mTOR signaling in human U87 cells assessed as up regulation of SLC45A3 gene expression at cytotoxic IC50 measured after 48 hrs relative to control", "format": "cell-based", "conditions": "U-87MG ATCC"}, "[16]": {"experiment": "Inhibition of RTK/PI3K/AKT/mTOR signaling in human U87 cells assessed as up regulation of erythrocyte membrane protein band 4.1 gene expression at cytotoxic IC50 measured after 48 hrs relative to control", "format": "cell-based"}, "[17]": {"experiment": "Inhibition of RTK/PI3K/AKT/mTOR signaling in human U87 cells assessed as up regulation of T-cell leukemia translocation altered gene expression at cytotoxic IC50 measured after 48 hrs relative to control", "format": "cell-based"}, "[18]": {"experiment": "Inhibition of RTK/PI3K/AKT/mTOR signaling in human U87 cells assessed as up regulation of lecithin retinol acyltransferase (phosphatidylcholine-retinol O-acyltransferase) gene expression at cytotoxic IC50 measured after 48 hrs relative to control", "format": "cell-based", "conditions": "U-87MG ATCC"}, "[19]": {"experiment": "Inhibition of RTK/PI3K/AKT/mTOR signaling in human U87 cells assessed as up regulation of solute carrier family 4 member 2 gene expression at cytotoxic IC50 measured after 48 hrs relative to control", "format": "cell-based", "conditions": "U-87MG ATCC"}, "[20]": {"experiment": "Inhibition of RTK/PI3K/AKT/mTOR signaling in human U87 cells assessed as up regulation of MRG domain binding protein gene expression at cytotoxic IC50 measured after 48 hrs relative to control", "format": "cell-based", "conditions": "U-87MG ATCC", "outline": "as §3"}, "[21]": {"experiment": "Inhibition of RTK/PI3K/AKT/mTOR signaling in human U87 cells assessed as up regulation of solute carrier family 12 member 9 gene expression at cytotoxic IC50 measured after 48 hrs relative to control", "format": "cell-based", "conditions": "U-87MG ATCC"}, "[22]": {"experiment": "Inhibition of RTK/PI3K/AKT/mTOR signaling in human U87 cells assessed as up regulation of mesencephalic astrocyte derived neurotrophic factor gene expression at cytotoxic IC50 measured after 48 hrs relative to control", "format": "cell-based"}, "[23]": {"experiment": "Inhibition of RTK/PI3K/AKT/mTOR signaling in human U87 cells assessed as up regulation of ADP ribosylation factor like GTPase 6 interacting protein 5 gene expression at cytotoxic IC50 measured after 48 hrs relative to control", "format": "cell-based", "conditions": "U-87MG ATCC", "outline": "as §3"}, "[24]": {"experiment": "Inhibition of RTK/PI3K/AKT/mTOR signaling in human U87 cells assessed as up regulation of AHNAK2 gene expression at cytotoxic IC50 measured after 48 hrs relative to control", "format": "cell-based", "conditions": "U-87MG ATCC", "outline": "as §3"}, "[25]": {"experiment": "Inhibition of RTK/PI3K/AKT/mTOR signaling in human U87 cells assessed as up regulation of AGRN gene expression at cytotoxic IC50 measured after 48 hrs relative to control", "format": "cell-based", "conditions": "U-87MG ATCC", "outline": "as §3"}, "[26]": {"experiment": "Inhibition of RTK/PI3K/AKT/mTOR signaling in human U87 cells assessed as up regulation of CAPN1 gene expression at cytotoxic IC50 measured after 48 hrs relative to control", "format": "cell-based", "conditions": "U-87MG ATCC", "outline": "as §3"}, "[27]": {"experiment": "Inhibition of RTK/PI3K/AKT/mTOR signaling in human U87 cells assessed as up regulation of RHOA gene expression at cytotoxic IC50 measured after 48 hrs relative to control", "format": "cell-based", "conditions": "U-87MG ATCC", "outline": "as §3"}}}
{"smiles": "CC(=O)C(=NNc1ccccc1C#N)C(C)=O", "values": [{"measurement": "fold change (FC)", "setting": "U-87 MG [1]", "value": -1.609}, {"measurement": "fold change (FC)", "setting": "U-87 MG [2]", "value": -0.7503}, {"measurement": "fold change (FC)", "setting": "U-87 MG [3]", "value": 1.569}, {"measurement": "fold change (FC)", "setting": "U-87 MG [4]", "value": 1.471}, {"measurement": "Activity", "setting": "LN-229", "value": 57.3, "unit": "%"}, {"measurement": "log2FC", "setting": "U-87 MG [5]", "value": -3.569}, {"measurement": "log2FC", "setting": "U-87 MG [6]", "value": 3.078}, {"measurement": "log2FC", "setting": "[7]", "value": -1.44}, {"measurement": "log2FC", "setting": "[8]", "value": -1.14}, {"measurement": "log2FC", "setting": "[9]", "value": -1}, {"measurement": "log2FC", "setting": "[10]", "value": -0.716}, {"measurement": "log2FC", "setting": "[11]", "value": -0.583}, {"measurement": "log2FC", "setting": "[12]", "value": -0.431}, {"measurement": "log2FC", "setting": "[13]", "value": -0.363}, {"measurement": "log2FC", "setting": "[14]", "value": 2.04}, {"measurement": "log2FC", "setting": "[15]", "value": 1.61}, {"measurement": "log2FC", "setting": "[16]", "value": 1.26}, {"measurement": "log2FC", "setting": "[17]", "value": 1.25}, {"measurement": "log2FC", "setting": "[18]", "value": 1.23}, {"measurement": "log2FC", "setting": "[19]", "value": 1.04}, {"measurement": "log2FC", "setting": "[20]", "value": 0.97}, {"measurement": "log2FC", "setting": "[21]", "value": 0.907}, {"measurement": "log2FC", "setting": "[22]", "value": 0.684}, {"measurement": "log2FC", "setting": "[23]", "value": 0.661}, {"measurement": "log2FC", "setting": "[24]", "value": 0.621}, {"measurement": "log2FC", "setting": "[25]", "value": 0.578}, {"measurement": "log2FC", "setting": "[26]", "value": 0.475}, {"measurement": "log2FC", "setting": "[27]", "value": 0.32}]}
